The target in test [1] is T1, Thromboxane A2 receptor (Rattus norvegicus) (UniProt P34978).
T1 sequence (whole entry): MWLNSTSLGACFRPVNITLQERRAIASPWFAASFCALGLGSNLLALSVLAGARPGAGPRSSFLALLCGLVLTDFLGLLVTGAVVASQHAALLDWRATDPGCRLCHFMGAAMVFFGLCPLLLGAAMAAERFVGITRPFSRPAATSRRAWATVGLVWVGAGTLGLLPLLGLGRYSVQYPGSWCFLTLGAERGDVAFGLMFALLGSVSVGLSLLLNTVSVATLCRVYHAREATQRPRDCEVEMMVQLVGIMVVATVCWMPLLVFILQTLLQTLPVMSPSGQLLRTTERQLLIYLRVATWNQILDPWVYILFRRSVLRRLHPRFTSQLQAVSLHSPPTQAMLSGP
In words: Antagonist activity against TXA2 receptor measured by inhibition of U-46,619-induced contractions of rat aorta. The class given is functional, tissue-based. An outline of the steps: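 Spirally cut rat aortic strips held under 1 g resting tension for isometric recording in Krebs-bicarbonate at 37 °C, oxygenated, equilibrated 2 h. Primed with U46619 for 10 min, washed, and rested 1 h. Cumulative U46619 (1–100 nM) contraction curves were run before and after 15 min compound exposure (1 h for footnoted entries) at several concentrations. Antagonism was derived from the shifted curves.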

Another test deals with T2, Thromboxane-A synthase (Homo sapiens, UniProt P24557).
T2 sequence (P24557 whole entry): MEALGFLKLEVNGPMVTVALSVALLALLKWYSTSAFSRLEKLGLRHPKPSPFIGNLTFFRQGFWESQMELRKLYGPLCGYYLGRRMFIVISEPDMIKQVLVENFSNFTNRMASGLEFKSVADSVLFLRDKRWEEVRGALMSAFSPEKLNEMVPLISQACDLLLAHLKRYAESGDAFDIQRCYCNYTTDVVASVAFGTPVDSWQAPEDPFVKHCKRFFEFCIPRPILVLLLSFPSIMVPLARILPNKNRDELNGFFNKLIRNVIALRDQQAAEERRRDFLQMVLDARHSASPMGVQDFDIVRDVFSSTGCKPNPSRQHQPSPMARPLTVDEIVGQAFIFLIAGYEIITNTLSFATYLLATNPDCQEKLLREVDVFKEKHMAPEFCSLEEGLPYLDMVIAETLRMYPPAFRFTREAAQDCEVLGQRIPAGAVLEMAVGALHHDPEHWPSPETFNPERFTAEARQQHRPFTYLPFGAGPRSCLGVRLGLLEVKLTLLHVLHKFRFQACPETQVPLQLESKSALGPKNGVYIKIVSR
Put plainly: Activity against human platelet microsome Thromboxane synthase.

Some results are limits rather than exact numbers.

Consider `O=C(O)COc1ccc(CCNS(=O)(=O)c2ccccc2)cc1`, for which the pA2 in test [1] turned out to be 7.09.

In turn, `Cc1c(Cc2cccnc2)c2cc(CCC(=O)O)ccc2n1CCNS(=O)(=O)c1ccc(F)cc1` registered a pA2 in test [1] of 9.16.

In turn, `CC(c1cccnc1)c1cc(CCNS(=O)(=O)c2ccc(Cl)cc2)cc(CCC(=O)O)c1` (configuration not stated) registered a pA2 in test [1] of 10.2.

Regarding `O=C(O)CCc1cc(CCNS(=O)(=O)N2CCCCC2)cc(Cc2cccnc2)c1`, in test [1], the pA2 came out at 7.81. Besides, the IC50 against Thromboxane-A synthase stood at 43 nM.

Regarding `C=C(c1cccnc1)c1cc(CCNS(=O)(=O)c2ccc(Cl)cc2)cc(CCC(=O)O)c1`, in test [1], the pA2 was 10.

For `O=C(O)CCc1cc(CCNS(=O)(=O)c2ccc(Cl)cc2)cc(Cn2ccnc2)c1`, the pA2 in test [1] turned out to be 8.54. The compound further came in with an IC50 against Thromboxane-A synthase of 38 nM.

The compound `O=C(O)CCc1cc(CCS(=O)(=O)c2ccccc2)cc(Cc2cccnc2)c1` came in with a pA2 in test [1] of less than 6. Moreover, half-maximal inhibition on Thromboxane-A synthase (IC50) required 48 nM.

Compound `O=C(O)CCc1cc(CCNC(=O)c2ccccc2)cc(Cc2cccnc2)c1` displayed a pA2 in test [1] of 7.96. This compound gave a half-inhibitory concentration (IC50) on Thromboxane-A synthase of 22 nM.

Compound `O=C(O)CCc1cc(CCNS(=O)(=O)c2ccc(Cl)cc2)cc(Cc2cccnc2)c1` had a pA2 in test [1] of 9.39.

`O=C(O)CCc1cc(CCNS(=O)(=O)c2ccc(Cl)cc2)cc(Oc2cccnc2)c1` showed a pA2 in test [1] of 9.4.

`CCN(CC)S(=O)(=O)NCCc1cc(CCC(=O)O)cc(Cc2cccnc2)c1` gave a pA2 in test [1] of 7.43. At Thromboxane-A synthase, this compound showed a half-maximal inhibitory concentration (IC50) of 29 nM.

In test [1], `CN(C)S(=O)(=O)NCCc1cc(CCC(=O)O)cc(Cc2cccnc2)c1` registered a pA2 of 7.69. Also, the IC50 against Thromboxane-A synthase turned out to be 22 nM.

Take `O=C(O)CCc1cc(CCNS(=O)(=O)c2ccccc2)cc(Cn2ccnc2)c1`: in test [1], the pA2 was found to be 7.89. The half-inhibitory concentration (IC50) against Thromboxane-A synthase came out at 18 nM.

Compound `Cc1c(Cn2ccnc2)c2cc(CCC(=O)O)ccc2n1CCNS(=O)(=O)c1ccc(F)cc1` gave a pA2 in test [1] of 8.8.

`CC(O)(c1cccnc1)c1cc(CCNS(=O)(=O)c2ccc(Cl)cc2)cc(CCC(=O)O)c1` (configuration not stated): the pA2 in test [1] came to 9.07.

In the case of `CC(C)(C)CS(=O)(=O)NCCc1cc(CCC(=O)O)cc(Cc2cccnc2)c1`, in test [1], the pA2 turned out to be 8.1. Further, at Thromboxane-A synthase, the half-maximal inhibitory concentration (IC50) was 39 nM.

The compound `O=C(O)CCc1cc(CCNS(=O)(=O)c2ccccc2)cc(Oc2cccnc2)c1` yielded a pA2 in test [1] of 9.06.

`O=C(O)CCc1cccc(CCNS(=O)(=O)c2ccc(Cl)cc2)c1`: in test [1], the pA2 came to 8.71.

As for `Cc1ccc(S(=O)(=O)NCCc2cc(CCC(=O)O)cc(Cc3cccnc3)c2)cc1`, in test [1], the pA2 stood at 8.98. This compound came in with a half-inhibitory concentration (IC50) against Thromboxane-A synthase of 37 nM.

Compound `O=C(O)CCc1cc(CCNS(=O)(=O)c2ccc(F)cc2)cc(Cc2cccnc2)c1` returned a pA2 in test [1] of 8.9. This compound registered an IC50 on Thromboxane-A synthase of 20 nM.

In the case of `CCCS(=O)(=O)NCCc1cc(CCC(=O)O)cc(Cc2cccnc2)c1`, in test [1], the pA2 was 7.71. For the same compound, on Thromboxane-A synthase, 29 nM corresponded to half-maximal inhibition (IC50).

`CN(CCc1cc(CCC(=O)O)cc(Cc2cccnc2)c1)S(=O)(=O)c1ccc(Cl)cc1` registered a pA2 in test [1] of 6.78. Besides, the IC50 at Thromboxane-A synthase amounted to 54 nM.

With `O=C(O)CCc1cc(CCNS(=O)(=O)C2CCCCC2)cc(Cc2cccnc2)c1`, in test [1], the pA2 worked out at 7.81. The IC50 against Thromboxane-A synthase came out at 43 nM.

As for `O=C(O)CCc1cc(CCCS(=O)(=O)c2ccccc2)cc(Cc2cccnc2)c1`, the pA2 in test [1] was found to be 7.8. The compound further registered a 50% inhibitory concentration (IC50) on Thromboxane-A synthase of 27 nM.

As to `O=C(O)CCc1cc(CCNS(=O)(=O)c2ccc(Br)cc2)cc(Cc2cccnc2)c1`, the pA2 in test [1] amounted to 9.44.

The compound `O=C(O)CCn1cc(Cn2ccnc2)c2cc(NS(=O)(=O)c3ccc(F)cc3)ccc21` came in with a pA2 in test [1] of 8.2.

Compound `O=C(O)CCc1cc(CCNS(=O)(=O)Nc2ccc(Cl)cc2)cc(Cc2cccnc2)c1` displayed a pA2 in test [1] of 8.32. The half-maximal inhibitory concentration (IC50) against Thromboxane-A synthase was determined as 38 nM.

`O=C(O)CCc1cc(CCNS(=O)(=O)c2ccccc2)cc(Cc2cccnc2)c1`: the pA2 in test [1] stood at 8.8. This compound also registered a 50% inhibitory concentration (IC50) against Thromboxane-A synthase of 45 nM.

The compound `O=C(O)CCn1cc(Cc2cccnc2)c2cc(NS(=O)(=O)c3ccc(F)cc3)ccc21` yielded a pA2 in test [1] of 8.85.

Consider `O=C(O)CCc1cc(CCNS(=O)(=O)N2CCCC2)cc(Cc2cccnc2)c1`, for which the pA2 in test [1] stood at 8. In addition, the concentration for half-maximal inhibition (IC50) against Thromboxane-A synthase turned out to be 22 nM.

(Values after ChEMBL document CHEMBL1130190, “Thromboxane modulating agents. 3. 1H-imidazol-1-ylalkyl- and 3-pyridinylalkyl-substituted 3-[2-[(arylsulfonyl)amino]ethyl]benzenepropanoic acid derivatives as dual thromboxane synthase inhibitor/thromboxane receptor antagonists” (J Med Chem, 1997).)
